High-throughput results (PubChem)
A selection: hits, their analogues and other compounds. The true share with any hit is near 2.7%.
VIM-2 inhibitor = inhibitors of Pseudomonas aeruginosa VIM-2 metallo-beta-lactamase | 290,000 tested, 0.89% active | purified VIM-2, nitrocefin hydrolysis, epi-absorbance fluorescence | inhibition, % at 5.6 µM;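 active = inhibition above the mean of all tested compounds plus 3 SD, cutoff set per screening run, cut at about 7.5% in these data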;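 also: red hydrolysis product quenches plate fluorescence so inhibitors raise well fluorescence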
M18AAP inhibitor = blocks P. falciparum M18 aspartyl aminopeptidase | recombinant PfM18AAP, H-Glu-NHMec fluorogenic cleavage | inhibition, % at 7.35 µM | 290,000 tested, 1.2% active | AID 1822;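 active = inhibition above the campaign mean inhibition over all tested compounds plus 3 SD, cut at about 28% in these data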
IMP-1 inhibitor = inhibitors of Pseudomonas aeruginosa IMP-1 metallo-beta-lactamase; inhibition, % at 5.6 µM; 290,000 tested, 0.45% active; AID 1556; purified IMP-1, nitrocefin hydrolysis, epi-absorbance fluorescence;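 active = inhibition above the mean plus 3 SD of all compounds in the same screening run, cut at about 4.5% in these data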
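Assay system: purified recombinant IMP-1 beta-lactamase. Input: IMP-1 0.2 nM before substrate addition. Buffer or medium: Zinc- and detergent-supplemented HEPES buffer, pH 7.1. Schedule: 25 °C, 15 min preincubation, 25 min reaction. Signal: Epi-absorbance fluorescence, 480 nm excitation, 530 nm emission. Evaluation: percent inhibition from optical density relative to buffer-blank wells.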
CTSL1 counter = cathepsin L1 inhibition, PFM18AAP counter-screen | recombinant F. hepatica cathepsin L1, Z-Leu-Arg-MCA fluorescence | inhibition, % at 5.96 µM | 300,000 tested, 0.49% active;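 active = inhibition above the mean of all tested compounds plus 3 SD, set per screening campaign, cut at about 17% in these data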
Of the large screens only hits and unclear results are named; the others gave an inactive call.

Cn1c(=O)c(C(N)=S)cn(-c2ccccc2)c1=O	none
Cc1ccc(/C([O-])=C(/C(=S)Nc2ccc(SC(F)F)cc2)[n+]2ccccc2)cc1[N+](=O)[O-]	none
NC1=NC(c2cn(-c3ccccc3)nc2-c2cccs2)n2c(nc3ccccc32)N1 (stereo not given)	IMP-1 inhibitor 4.9
CCOC(=O)c1cnc2c(cnn2C)c1NCCCN(C)C	VIM-2 inhibitor 8.4
Cc1ccnc(N/C=C(/NC(=O)c2ccccc2)C(=O)N/N=C\c2ccc(Cl)cc2)n1	CTSL1 counter 16.6
Cc1cc(Nc2cccc(C)c2C)n2nc(C)nc2n1	VIM-2 inhibitor 10
O=C(N/N=C1\C/C(=N\NC(=O)c2ccncc2)c2ccccc21)c1ccncc1	CTSL1 counter 42
Nc1ccc(O)cc1	CTSL1 counter 96 (no result: VIM-2 inhibitor, M18AAP inhibitor, IMP-1 inhibitor)
CCOC(=O)CC(=O)CSc1nnc2sc3ccccc3n12	CTSL1 counter 41.3
CCOC(=O)N1CCN(C(=O)CNC(=O)c2ccc(Cl)cc2)CC1	none
CCOC(=O)c1sc(NC(=O)c2ccoc2C)c(C(N)=O)c1C	VIM-2 inhibitor 8.0
CCc1ccc(NC(=O)CN(CC(=O)Nc2ccc(CC)cc2)CC(C)O)cc1 (stereo not given)	IMP-1 inhibitor 18
Cc1cc(C)nc(N(C#N)CC(=O)c2ccccc2)n1	CTSL1 counter 68.8
CCCn1c(=O)c(C(=O)OCC)c(O)c2cc(Br)ccc21	none
Cc1ccc(N/C(N)=N/c2nc3c(c(=O)[nH]2)CCCC3)c(C)c1	IMP-1 inhibitor 5.0
CCn1c(C)c(C(C)=O)c(N2CCN(C(c3ccccc3)c3ccccc3)CC2)nc1=S	none
CN(c1ccc(C(=O)N2CCCCC2)cc1)S(C)(=O)=O	none
CCNC(=S)Nc1ccc(Cc2nc3ccccc3[nH]2)cc1	none
Oc1ccc(Cl)cc1CNc1cccc2cccnc12	M18AAP inhibitor 31
CCn1c2ccccc2c2nc3ccccc3nc21	VIM-2 inhibitor 9.9
CCCCCCN=CC1=C(O)C(C(=O)OC)C(C)(C)CC1=O (stereo not given)	none
Cc1ncc([N+](=O)[O-])n1CC(=O)Nc1ccc(F)cc1F	none
CCc1ccc(-c2cn(-c3nc(C)cc(C)n3)c(=N)o2)cc1	CTSL1 counter 61
O=C(NO)c1cc(OCC(F)(F)F)ccc1OCC(F)(F)F	VIM-2 inhibitor 12
COc1ccc(-c2cnnc(N/N=C/c3ccc(O)c(O)c3)n2)cc1	M18AAP inhibitor 48
CCn1cc(C(=O)Nc2cc3c(cc2NC(C)=O)OCCO3)c(=O)c2ccc(C)nc21	none (no result: CTSL1 counter)
COCc1cc(CN2CCN(C)CC2)c(O)c2ncccc12	none
NNC(=S)Nc1ccc(S(=O)(=O)N2CCOCC2)cc1	none
Cc1ccccc1NC(=O)C1CCN(C(=O)N2CCOc3ccccc32)CC1	none
Cc1ccc(NC(=O)CCn2nc([N+](=O)[O-])cc2C)nc1	none
CCN(CC(=O)NCc1cccs1)C(=O)c1cc(S(=O)(=O)NCc2ccccc2)ccc1C	none (no result: VIM-2 inhibitor, M18AAP inhibitor, IMP-1 inhibitor)
CC(=O)N1CCN(CC(=O)Nc2cc([N+](=O)[O-])ccc2Cl)CC1	none
Cc1ccc2nc(NCCNC(=O)c3ccccc3)c(C#N)cc2c1	CTSL1 counter 38.5
CCOc1ccccc1/C=N/Nc1ccnc(=O)[nH]1	none (no result: CTSL1 counter)
Cc1ccccc1OC(C)C(=O)Nc1ccc2c(c1)OCCO2 (stereo not given)	none
CCOC(=O)c1c(-c2ccccc2)csc1NC(=O)c1cccc(N2C(=O)CCC2=O)c1	none
Cc1ccc(-c2nn3nnnc3c3ccccc23)cc1C	none
Cc1ccccc1-n1c(-c2csc(C)c2C)n[nH]c1=S	VIM-2 inhibitor 11
Cc1ccc(-c2nc3c(c(SCC(=O)N4CCOCC4)n2)Cc2c(CO)cnc(C)c2O3)cc1	IMP-1 inhibitor 8.9
CCn1c(-c2cc(Cl)ccc2OC)n[nH]c1=S	none
COc1ccccc1NS(=O)(=O)c1cc(NC(=O)c2sccc2C)ccc1N1CCOCC1	none
Cc1ccccc1Cn1cc(S(=O)(=O)c2ccc(C(C)C)cc2)c(=O)c2cc3c(cc21)OCO3	none (no result: VIM-2 inhibitor, M18AAP inhibitor, IMP-1 inhibitor)
O=C(c1cccs1)N1CCn2c1nc1ccccc12	none
COc1cc(OC)cc(C(=O)N2CCN(C(=O)c3ccc(OC)c(OC)c3)CC2)c1	none
O=[N+]([O-])c1cccc(C=Nc2cc3c(cc2Br)OCCO3)c1	none
CC(=O)N1c2ccc(S(=O)(=O)N3CCCC3C(=O)Nc3ccc(C)cc3)cc2CC1C (stereo not given)	CTSL1 counter 18.8
Cn1c(C(=O)NCC2CCCO2)cc2oc3ccccc3c21 (stereo not given)	none
O=C(Nc1cc(C(F)(F)F)ccc1N1CCOCC1)C1Cc2ccccc2CN1C(=O)c1ccco1 (stereo not given)	IMP-1 inhibitor 5.6
COc1ccc(-n2c(-c3cccc(C)c3[N+](=O)[O-])n[nH]c2=S)cc1	VIM-2 inhibitor 38
CC(C)C1OC2c3cccc4cccc(c34)C2N1c1ccccc1 (stereo not given)	IMP-1 inhibitor 4.6
COc1ccc(NS(=O)(=O)c2ccc3c(c2)[C@H]2C=CC[C@H]2[C@@H](c2ccc(C(=O)O)cc2)N3)cc1	IMP-1 inhibitor 22
CN1CCN(c2ccc(S(=O)(=O)N3CCCCC3)cc2NC(=O)CSCc2ccccc2)CC1	none
CN(C#N)c1nc(Cl)nc(Nc2cccc(Cl)c2)n1	VIM-2 inhibitor 9.4
COC(=O)c1ccccc1NC1=C/C(=N\S(=O)(=O)c2ccc(C(=O)O)cc2)c2ccccc2C1=O	CTSL1 counter 47.1
Cc1ccc(-c2c3c(nc4sc(C(N)=O)c(N)c24)CCCC3)o1	CTSL1 counter 37.9
CC[n+]1c(/C=C/N(C)c2ccccc2)oc2ccc(F)cc21	M18AAP inhibitor 30.7
CCn1c(-c2c(Cl)c(C)nn2C)n[nH]c1=S	M18AAP inhibitor 31.6
Cc1cc(=O)n2c3ccccc3n(C)c2n1	VIM-2 inhibitor 10 (no result: CTSL1 counter)
Fc1ccc(-n2c(Cn3nnc4ccccc43)n[nH]c2=S)cc1	M18AAP inhibitor 30.0
CC(C)=NNc1nc(-c2ccccc2)cs1	none
CCCCNC(=O)CSc1cc(=O)n(C)c2ccccc12	IMP-1 inhibitor 6.1
CCN(C(=O)c1cc2c(=O)n3ccccc3nc2n1C)C1CCCCC1	none
O=[N+]([O-])c1ccc(C(=S)N2CCN(c3ccc(F)cc3)CC2)cc1	none
CC(C)(C)OC(=O)N/N=C\C=C\c1ccc2c(c1)OCO2	none
Cc1cccc(CN2CCC(n3nccc3NC(=O)CCCc3ccccc3)CC2)n1	none
Cc1c(OCC(=O)N[C@@H](Cc2ccccc2)C(=O)O)ccc2c3c(c(=O)oc12)CCC3	VIM-2 inhibitor 12
CCn1c(C)c(C(C)=O)c(N2CCN(c3ccccc3)CC2)nc1=S	IMP-1 inhibitor 6.6
CCN(CC)CCOC(=O)c1ccccc1Br	none
Cc1ccccc1Nc1nnc(SCC(=O)NCc2ccco2)s1	none
CCC(C)N(C(=O)CSc1ccc(NC(C)=O)cc1)C1CCS(=O)(=O)C1 (stereo not given)	none
COc1ccc(NC(=O)Cn2c(=O)sc3ccccc32)c(OC)c1	CTSL1 counter 20.6
O=C(NCc1cccs1)C1CCCN(c2nc3ccccc3o2)C1 (stereo not given)	IMP-1 inhibitor 4.8
O=C(O[C@@H]1Cc2c(O)cc(O)cc2O[C@@H]1c1cc(O)c(O)c(O)c1)c1cc(O)c(O)c(O)c1	M18AAP inhibitor 64 (no result: CTSL1 counter)
S=c1[nH]nc(COc2ccc(Cl)cc2)n1Cc1ccco1	none
O=C(CSc1c(Cl)cccc1Cl)NC1CCCc2ccccc21 (stereo not given)	IMP-1 inhibitor 8.0
Cc1ccccc1N=CC1=C(O)c2ccccc2C1=O	none
